# Columns and labels:
# Details in all cases: stereoisomer not certain
# [1] = molecular target: T1, OR2T4 (Homo sapiens) (UniProt Q8NH00)
# T1 sequence (whole entry): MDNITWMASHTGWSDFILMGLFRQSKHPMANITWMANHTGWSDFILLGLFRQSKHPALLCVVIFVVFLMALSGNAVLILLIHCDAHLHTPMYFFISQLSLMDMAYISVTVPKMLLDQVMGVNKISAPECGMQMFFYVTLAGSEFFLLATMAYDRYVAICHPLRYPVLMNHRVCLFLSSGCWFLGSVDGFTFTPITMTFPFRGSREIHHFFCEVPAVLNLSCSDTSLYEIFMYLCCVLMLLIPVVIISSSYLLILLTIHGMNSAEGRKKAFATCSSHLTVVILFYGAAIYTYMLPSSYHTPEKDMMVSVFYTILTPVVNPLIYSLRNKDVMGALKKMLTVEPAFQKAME
# In short: (§1)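 Whether a receptor–molecule pair is responsive (active) rests on the original authors' judgment that its measured signal was statistically different from baseline. Pairs without that judgment are non-responsive (inactive). Sources used varied assay methods, commonly transient luciferase assays in mammalian cell lines.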
# [2] = molecular target: OR2T2 (Homo sapiens) (UniProt Q6IF00)
# Chain of OR2T2 (Homo sapiens) (Q6IF00 whole entry): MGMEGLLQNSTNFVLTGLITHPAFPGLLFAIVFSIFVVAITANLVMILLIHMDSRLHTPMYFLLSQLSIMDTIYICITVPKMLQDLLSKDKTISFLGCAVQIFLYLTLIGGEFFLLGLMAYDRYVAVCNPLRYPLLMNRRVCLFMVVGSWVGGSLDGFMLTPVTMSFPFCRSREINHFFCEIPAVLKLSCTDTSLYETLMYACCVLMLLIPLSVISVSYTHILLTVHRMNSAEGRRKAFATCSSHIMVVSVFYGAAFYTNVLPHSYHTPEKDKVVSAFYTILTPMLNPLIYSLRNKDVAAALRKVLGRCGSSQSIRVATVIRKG
# In short: as §1
# [3] = molecular target: OR2T27 (Homo sapiens) (UniProt Q8NH04)
# Chain of OR2T27 (Homo sapiens) (Q8NH04 whole entry): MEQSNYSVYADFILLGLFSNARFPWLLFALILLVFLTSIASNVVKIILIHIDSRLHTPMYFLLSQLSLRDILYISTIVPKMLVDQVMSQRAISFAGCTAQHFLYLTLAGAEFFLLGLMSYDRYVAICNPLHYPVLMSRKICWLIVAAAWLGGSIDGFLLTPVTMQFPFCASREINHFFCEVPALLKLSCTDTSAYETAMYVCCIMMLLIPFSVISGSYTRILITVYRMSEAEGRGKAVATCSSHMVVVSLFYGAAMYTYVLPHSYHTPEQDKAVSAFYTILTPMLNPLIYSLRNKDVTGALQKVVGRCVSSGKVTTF
# In short: as §1
# [4] = molecular target: OR2T29 (Homo sapiens) (UniProt Q8NH02)
# Chain of OR2T29 (Homo sapiens) (Q8NH02 whole entry): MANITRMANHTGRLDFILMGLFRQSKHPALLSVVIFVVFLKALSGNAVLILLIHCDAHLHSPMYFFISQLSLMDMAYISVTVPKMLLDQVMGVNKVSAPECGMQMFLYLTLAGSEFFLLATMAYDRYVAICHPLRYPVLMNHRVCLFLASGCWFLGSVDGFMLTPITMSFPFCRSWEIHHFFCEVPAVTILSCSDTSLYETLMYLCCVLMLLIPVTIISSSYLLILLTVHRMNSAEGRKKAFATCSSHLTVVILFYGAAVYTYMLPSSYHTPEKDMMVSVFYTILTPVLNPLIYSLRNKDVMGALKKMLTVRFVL
# In short: as §1
# [5] = molecular target: OR2T3 (Homo sapiens) (UniProt Q8NH03)
# Chain of OR2T3 (Homo sapiens) (Q8NH03 whole entry): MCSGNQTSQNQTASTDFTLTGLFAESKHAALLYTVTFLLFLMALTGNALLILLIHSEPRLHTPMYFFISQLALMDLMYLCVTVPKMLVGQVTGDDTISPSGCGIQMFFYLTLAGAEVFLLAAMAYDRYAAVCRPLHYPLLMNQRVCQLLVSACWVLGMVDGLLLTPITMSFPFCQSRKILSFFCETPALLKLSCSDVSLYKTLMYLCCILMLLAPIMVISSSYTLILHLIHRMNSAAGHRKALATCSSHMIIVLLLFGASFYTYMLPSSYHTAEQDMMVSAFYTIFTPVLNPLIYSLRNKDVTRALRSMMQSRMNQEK
# In short: as §1
# [6] = molecular target: OR2T33 (Homo sapiens) (UniProt Q8NG76)
# Chain of OR2T33 (Homo sapiens) (Q8NG76 whole entry): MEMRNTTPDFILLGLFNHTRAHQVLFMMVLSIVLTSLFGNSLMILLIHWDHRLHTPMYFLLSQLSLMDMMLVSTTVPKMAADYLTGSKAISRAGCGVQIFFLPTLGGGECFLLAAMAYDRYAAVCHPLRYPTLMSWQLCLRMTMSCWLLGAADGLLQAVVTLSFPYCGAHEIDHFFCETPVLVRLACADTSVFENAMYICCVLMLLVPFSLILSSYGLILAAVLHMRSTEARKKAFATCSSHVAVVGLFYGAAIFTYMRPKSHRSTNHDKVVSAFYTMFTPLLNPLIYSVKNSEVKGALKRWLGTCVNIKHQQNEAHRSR
# In short: as §1
# [7] = molecular target: T2, OR2T34 (Homo sapiens) (UniProt Q8NGX1)
# T2 sequence (whole entry): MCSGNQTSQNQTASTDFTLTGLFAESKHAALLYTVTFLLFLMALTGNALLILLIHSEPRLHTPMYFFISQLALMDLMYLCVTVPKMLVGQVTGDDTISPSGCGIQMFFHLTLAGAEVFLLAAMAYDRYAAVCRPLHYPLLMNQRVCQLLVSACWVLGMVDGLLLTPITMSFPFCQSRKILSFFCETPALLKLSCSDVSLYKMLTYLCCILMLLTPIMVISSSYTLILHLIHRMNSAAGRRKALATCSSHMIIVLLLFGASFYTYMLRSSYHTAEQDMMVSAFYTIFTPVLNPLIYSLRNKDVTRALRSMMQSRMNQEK
# In short: as §1
# [8] = molecular target: OR2T35 (Homo sapiens) (UniProt Q8NGX2)
# Chain of OR2T35 (Homo sapiens) (Q8NGX2 whole entry): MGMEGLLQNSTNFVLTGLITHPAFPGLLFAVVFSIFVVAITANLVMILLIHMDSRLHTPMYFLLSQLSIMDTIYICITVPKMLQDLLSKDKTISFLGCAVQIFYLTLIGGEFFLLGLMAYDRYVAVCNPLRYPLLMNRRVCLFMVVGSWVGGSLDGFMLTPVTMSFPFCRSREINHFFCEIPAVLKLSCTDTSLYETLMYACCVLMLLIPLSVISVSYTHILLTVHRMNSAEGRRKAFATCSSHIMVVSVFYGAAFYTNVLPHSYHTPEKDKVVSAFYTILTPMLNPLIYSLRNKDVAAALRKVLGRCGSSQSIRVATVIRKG
# In short: as §1
# [9] = molecular target: OR2T5 (Homo sapiens) (UniProt Q6IEZ7)
# Chain of OR2T5 (Homo sapiens) (Q6IEZ7 whole entry): as the sequence (Q8NH02 whole entry) above, with R13K, Q24R counted along it
# In short: as §1
# [10] = molecular target: OR2T6 (Homo sapiens) (UniProt Q8NHC8)
# Chain of OR2T6 (Homo sapiens) (Q8NHC8 whole entry): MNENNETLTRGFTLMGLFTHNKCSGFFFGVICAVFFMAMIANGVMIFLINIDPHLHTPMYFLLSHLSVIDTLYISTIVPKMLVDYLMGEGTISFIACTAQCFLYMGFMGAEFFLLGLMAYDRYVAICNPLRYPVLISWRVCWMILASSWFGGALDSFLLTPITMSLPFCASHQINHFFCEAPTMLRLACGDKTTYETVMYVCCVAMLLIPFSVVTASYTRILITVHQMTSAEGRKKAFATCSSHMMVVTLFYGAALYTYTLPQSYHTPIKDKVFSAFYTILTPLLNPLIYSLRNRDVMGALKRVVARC
# In short: as §1
# [11] = molecular target: OR2T7 (Homo sapiens) (UniProt P0C7T2)
# Chain of OR2T7 (Homo sapiens) (P0C7T2 whole entry): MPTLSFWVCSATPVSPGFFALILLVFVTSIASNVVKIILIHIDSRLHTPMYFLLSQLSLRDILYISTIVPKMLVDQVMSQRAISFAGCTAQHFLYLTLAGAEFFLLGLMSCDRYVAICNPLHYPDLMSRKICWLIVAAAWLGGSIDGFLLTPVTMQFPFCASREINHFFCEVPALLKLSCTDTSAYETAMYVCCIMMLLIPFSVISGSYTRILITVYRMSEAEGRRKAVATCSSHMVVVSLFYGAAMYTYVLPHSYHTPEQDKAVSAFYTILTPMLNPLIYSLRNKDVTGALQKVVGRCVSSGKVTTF
# In short: as §1
# [12] = system: OR2T2 L104F L262Q
# In short: as §1
# [13] = system: OR2T2 L104F
# Chain of OR2T2 L104F (as listed by the source, stated change not applied): as the sequence (Q6IF00 whole entry) above, with L104F counted along it
# In short: as §1
# [14] = system: OR2T2 Q313H
# Chain of OR2T2 Q313H (as listed by the source, stated change not applied): as the sequence (Q6IF00 whole entry) above, with Q313H counted along it
# In short: as §1
# [15] = system: OR2T3 L256F
# Chain of OR2T3 L256F (as listed by the source, stated change not applied): as the sequence (Q8NH03 whole entry) above, with L256F counted along it
# In short: as §1
# [16] = system: OR2T3 R298C
# Chain of OR2T3 R298C (as listed by the source, stated change not applied): as the sequence (Q8NH03 whole entry) above, with R298C counted along it
# In short: as §1
# [17] = system: OR2T3 Y109H
# Chain of OR2T3 Y109H (as listed by the source, stated change not applied): as the sequence (Q8NH03 whole entry) above, with Y109H counted along it
# In short: as §1
# [18] = system: OR2T5 K13R K41M G45E
# In short: as §1
# [19] = system: OR2T5 K13R L134F
# In short: as §1
# [20] = system: OR2T6 C23G
# Chain of OR2T6 C23G (as listed by the source, stated change not applied): as the sequence (Q8NHC8 whole entry) above, with C23G counted along it
# In short: as §1
smiles,measurement,setting,value
COc1ccc(C=O)cc1,odorant receptor agonist call,[1],inactive
Cc1c([N+](=O)[O-])c(C)c([N+](=O)[O-])c(C(C)(C)C)c1[N+](=O)[O-],odorant receptor agonist call,[2],inactive
same,odorant receptor agonist call,[3],inactive
same,odorant receptor agonist call,[4],inactive
same,odorant receptor agonist call,[5],inactive
same,odorant receptor agonist call,[6],inactive
same,odorant receptor agonist call,[7],inactive
same,odorant receptor agonist call,[8],inactive
same,odorant receptor agonist call,[1],inactive
same,odorant receptor agonist call,[9],inactive
same,odorant receptor agonist call,[10],inactive
same,odorant receptor agonist call,[11],inactive
C=CCOC(=O)Cc1ccccc1,odorant receptor agonist call,[2],inactive
same,odorant receptor agonist call,[12],inactive
same,odorant receptor agonist call,[13],inactive
same,odorant receptor agonist call,[14],inactive
same,odorant receptor agonist call,[3],inactive
same,odorant receptor agonist call,[4],inactive
same,odorant receptor agonist call,[5],inactive
same,odorant receptor agonist call,[15],inactive
same,odorant receptor agonist call,[16],inactive
same,odorant receptor agonist call,[17],inactive
same,odorant receptor agonist call,[6],inactive
same,odorant receptor agonist call,[7],inactive
same,odorant receptor agonist call,[8],inactive
same,odorant receptor agonist call,[1],inactive
same,odorant receptor agonist call,[9],inactive
same,odorant receptor agonist call,[18],inactive
same,odorant receptor agonist call,[19],inactive
same,odorant receptor agonist call,[10],inactive
same,odorant receptor agonist call,[20],inactive
Cc1cccc(C)c1,odorant receptor agonist call,[1],inactive
O=CC=Cc1ccccc1,odorant receptor agonist call,[7],active
O=Cc1ccccc1,odorant receptor agonist call,[7],inactive
